Compound activity deposited in PubChem BioAssay by Broad Institute.
Compounds with a hit are over-represented: about 2.4% of the library has one in this group of screens.
EWS-Fli inh – EWS/Fli transcriptional activity inhibition; A673 NR0B1-luciferase reporter, viability-normalised; inhibition, % at 12.6 µM; hit rate 0.67% among 350,000; AID 651661;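 active means mean inhibition of at least 50% after viability correction, with every replicate also passing that limit; inconclusive means mean reaches 50% but only one of two replicates passes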;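 further: firefly luciferase signal divided by Alamar Blue viability fluorescence both relative to DMSO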
Ecoli rRNA inh – inhibits bacterial ribosomal RNA function over humanized ribosomes; E. coli WT GFP vs humanized-ribosome RFP mutants, fluorescence, 24 h; hits give low values; DMSO median 0, no signal -100; GFP signal change (wild-type ribosome), % (test concentration not listed); hit rate 1.6% among 350,000; AID 720706;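 active means significant combined selectivity score with lowered wild-type GFP, culture density cut under 30%, mutant RFP and density less affected; inactive means any of these conditions unmet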
E-selectin induc – induces E-selectin expression in human endothelial cells | P16581 | HUVEC E-selectin immunofluorescence imaging; normalized: neutral wells 0, TNF-alpha wells 100 | activation, % at 7.58 µM | hit rate 0.37% among 260,000;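 active means mean E-selectin-positive cell signal at least 10% of the positive control, reached in at least 60% of replicates, without over 20% cell loss; inconclusive means no rule given, readout overlaps actives, possibly toxicity-flagged; inactive means the rest, including those meeting only one limit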
Target sequence (P16581 whole entry, looked up): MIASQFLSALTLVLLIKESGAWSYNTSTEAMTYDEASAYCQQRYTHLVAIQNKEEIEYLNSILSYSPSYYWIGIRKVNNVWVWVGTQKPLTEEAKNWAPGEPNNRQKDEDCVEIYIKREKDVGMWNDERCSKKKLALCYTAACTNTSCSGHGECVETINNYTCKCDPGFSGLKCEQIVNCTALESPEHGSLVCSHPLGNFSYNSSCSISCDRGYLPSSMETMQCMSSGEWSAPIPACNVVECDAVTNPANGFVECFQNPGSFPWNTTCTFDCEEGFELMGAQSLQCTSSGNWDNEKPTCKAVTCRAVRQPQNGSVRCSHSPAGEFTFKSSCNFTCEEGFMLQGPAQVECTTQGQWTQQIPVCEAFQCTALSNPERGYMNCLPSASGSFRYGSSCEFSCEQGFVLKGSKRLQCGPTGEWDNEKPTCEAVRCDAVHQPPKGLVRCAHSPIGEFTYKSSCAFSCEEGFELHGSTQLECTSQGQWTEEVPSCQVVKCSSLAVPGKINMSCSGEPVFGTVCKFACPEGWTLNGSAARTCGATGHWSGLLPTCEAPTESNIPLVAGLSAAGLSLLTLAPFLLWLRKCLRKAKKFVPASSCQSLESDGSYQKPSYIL
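Test system: HUVEC; input: 3,000 HUVEC/well; measured by: immunofluorescence imaging; read-out: % PE-positive cells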
LGR2 inh – inhibitors of bursicon-induced Drosophila LGR2 receptor cAMP signaling | HEK293 LGR2, CRE-luciferase, bursicon-stimulated, 4 h | inhibition, % at 9.99 µM | hit rate 0.35% among 380,000;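 active means drop in luminescence signal, shown as inhibition above about 50% in the replicate tests, limit read from the data, passing the limit was not always enough; inconclusive means probably only some replicates passing the limit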;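 further: agonist challenge used bursicon conditioned medium at about half maximal strength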
Large screens that a line does not name were inactive.

Cc1cc(C)c2nc(C)cc(Nc3ccc(C(=O)NCCO)cc3)c2c1	none
Nc1ncnc2c(C3OC(CO)C(O)C3O)scc12 (stereo unspecified)	LGR2 inh 98
COCC(=O)Nc1ccc2c(c1)OC[C@H](C)N(CCc1ccccc1)C[C@H](C)[C@@H](OC)CN(C)C2=O	none (no result: EWS-Fli inh, E-selectin induc, LGR2 inh)
CCn1c2ccccc2c2cc(CNCc3ccc(OC)cc3OC)ccc21	LGR2 inh 102.1
Cc1ccc(S(=O)(=O)Nc2ccc3c(c2)C(=O)N([C@H](C)CO)C[C@H](C)[C@H](CN(C)S(=O)(=O)c2cccs2)O3)cc1	none
CN(Cc1ccc(F)cc1)C(=O)c1ccc(NS(=O)(=O)c2ccc3[nH]c(=O)[nH]c3c2)cc1	none
COc1cc(OC)c(OC)cc1/C=C/c1cc(C(=O)O)c2ccccc2n1	Ecoli rRNA inh -30
O=C(C=Cc1cccc(O)c1)c1ccccc1O	none
O=S(=O)(Nc1cccc(Br)c1)c1cccc2nsnc12	Ecoli rRNA inh -33
COc1ccc(C2NC(=S)NC3=C2CCCC3=C2SCCS2)cc1 (stereo unspecified)	EWS-Fli inh 63 (no result: E-selectin induc)
O=C(Nc1ccc(F)cc1)N1C[C@@H]2[C@H](c3ccccc31)[C@@H](CO)N2C(=O)c1ccccn1	none
Cc1ccccc1Nc1nc(N)nc(COC(=O)c2cccc(S(=O)(=O)N(C)C)c2)n1	Ecoli rRNA inh -17
COc1cc(OC)c(OC)cc1C=Cc1ccc2ccccc2n1	none
Cc1cccc(N2CC(C(=O)Nc3cccc(S(=O)(=O)N4CCCCC4)c3)CC2=O)c1C (stereo unspecified)	Ecoli rRNA inh -25 (no result: E-selectin induc)
CC(c1cccs1)N(Cc1ccco1)C(=S)Nc1ccccc1Cl (stereo unspecified)	Ecoli rRNA inh -20
COc1cc(C=c2c3ccccc3n3c2cc(-c2ccccc2)[n+]3C)cc(OC)c1OC	E-selectin induc 139
CN(C)c1ccc(NC(=O)c2cnsn2)cc1	LGR2 inh 71
CO[C@H]1CN(C)C(=O)c2ccc(NC(=O)NC(C)C)cc2OC[C@H](C)N(S(C)(=O)=O)C[C@@H]1C	none (no result: EWS-Fli inh, E-selectin induc, LGR2 inh)
COc1cc(Cn2c3ccc(NC(=O)CCc4ccccc4)cc3c(=O)n2C)ccc1F	EWS-Fli inh 53.6
C[C@H]1CN([C@@H](C)CO)C(=O)c2cc(NS(=O)(=O)c3ccccc3)ccc2O[C@@H]1CN(C)S(=O)(=O)c1ccccc1	none
CC(OC(=O)c1nsc(Cl)c1Cl)C(=O)NCCc1ccccc1 (stereo unspecified)	E-selectin induc 28.7
C[C@@H]1CN([C@H](C)CO)C(=O)c2cc(NC(=O)Nc3ccc(F)cc3)ccc2O[C@@H](C)CCCCO[C@H]1CN(C)Cc1ccc2c(c1)OCO2	EWS-Fli inh 68.1
CCC(=O)N(C)C[C@H]1Oc2cc(C#C[C@@H](C)O)ccc2S(=O)(=O)N([C@H](C)CO)C[C@@H]1C	none (no result: EWS-Fli inh, E-selectin induc, LGR2 inh)
COc1ccccc1NC(=S)NNC(=O)c1ccncc1	none (no result: E-selectin induc)
Cc1noc(C)c1NC(=O)Nc1ccc2c(c1)CC(=O)N([C@H](C)CO)C[C@H](C)[C@@H](CN(C)CC1CC1)O2	none
CC(=O)NC(=S)NNC(=O)CCc1ccccc1	Ecoli rRNA inh -24
O=C(O)c1ccccc1NS(=O)(=O)c1ccc(N/N=C/c2ccc(O)c(O)c2)c([N+](=O)[O-])c1	Ecoli rRNA inh -25.2 (no result: E-selectin induc)
O=C(N/N=C/c1cccc(Oc2ccccc2)c1)c1ccncc1	Ecoli rRNA inh -21
Cc1ccc(CS(=O)(=O)c2ncc(Cl)c(C(=O)Nc3nnc(C(C)C)s3)n2)cc1	EWS-Fli inh 70
O=C(C[C@@H]1C[C@H]2c3cc(NC(=O)NC4CCCCC4)ccc3O[C@H]2[C@@H](CO)O1)NC1CCCCC1	none
COc1ccc(C(C)=O)cc1CSc1nnnn1-c1ccc(O)cc1	Ecoli rRNA inh -48
COc1ccc(S(=O)(=O)Nc2cccc3c2O[C@@H](CN(C)S(C)(=O)=O)[C@@H](C)CN([C@H](C)CO)C3=O)cc1	none
NNC(=O)c1ccc(COc2ccc3c(c2)CCC3)cc1	Ecoli rRNA inh -26
COc1ccc(Cl)cc1C(=O)Nc1nc2ccccc2[nH]1	EWS-Fli inh 72, LGR2 inh 79
COc1ccc(/C=N/Nc2nc(Nc3ccccc3)nc(N3CCCC3)n2)cc1	none (no result: E-selectin induc)
C[C@@H]1CCCCO[C@@H](CN(C)Cc2ccc(C(=O)O)cc2)[C@@H](C)CN([C@@H](C)CO)C(=O)c2cc(NS(=O)(=O)c3ccc(F)cc3)ccc2O1	none
COCC(C)n1c(C)cc(C(=O)CSc2ncccn2)c1C (stereo unspecified)	none
